Results reported in publication PMC4159695 (Molecular Microbiology, 2014).

Columns and labels:
[1] = biological target: T1, N‐terminal PAS domain from XC_2579 (Tk 4, residues 1 to 165) (Xanthomonas campestris pv. campestris, UniProt Q8PA41); test: Isothermal titration calorimetry of DSF and structural analogues binding to Tk 4; conditions: ITC; for △H: change in enthalpy upon binding; for △S (cal mol^−1 per degree): change in entropy upon binding
T1 sequence (Q8PA41 14-178): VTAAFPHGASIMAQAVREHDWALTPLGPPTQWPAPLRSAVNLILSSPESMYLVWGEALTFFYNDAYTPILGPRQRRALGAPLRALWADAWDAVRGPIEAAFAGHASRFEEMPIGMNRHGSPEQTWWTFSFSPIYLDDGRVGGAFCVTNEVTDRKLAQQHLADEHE
Method in brief: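 His6-tagged XC_2579 PAS domain construct (Tk 4) expressed in E. coli BL21(DE3) with 0.25 mM IPTG at 37°C for 1 h. Purified by Ni2+ affinity; tag cleaved with HRV 3C protease. Heats corrected against buffer control; one-site fit for Kd, ΔH, ΔS. Repeated at least twice.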

[2] = system: PAS domain of Mycobacterium tuberculosis Rv1364c; conditions: ref King‐Scott et al., 2011, cited from earlier work; for binding to PAS domain: in words
[3] = biological target: T2, full‐length XC_2579 protein (RpfS) (Xanthomonas campestris pv. campestris, UniProt Q8PA41); test: Isothermal titration calorimetry of DSF binding to full-length XC_2579
T2 sequence (Q8PA41 14-968): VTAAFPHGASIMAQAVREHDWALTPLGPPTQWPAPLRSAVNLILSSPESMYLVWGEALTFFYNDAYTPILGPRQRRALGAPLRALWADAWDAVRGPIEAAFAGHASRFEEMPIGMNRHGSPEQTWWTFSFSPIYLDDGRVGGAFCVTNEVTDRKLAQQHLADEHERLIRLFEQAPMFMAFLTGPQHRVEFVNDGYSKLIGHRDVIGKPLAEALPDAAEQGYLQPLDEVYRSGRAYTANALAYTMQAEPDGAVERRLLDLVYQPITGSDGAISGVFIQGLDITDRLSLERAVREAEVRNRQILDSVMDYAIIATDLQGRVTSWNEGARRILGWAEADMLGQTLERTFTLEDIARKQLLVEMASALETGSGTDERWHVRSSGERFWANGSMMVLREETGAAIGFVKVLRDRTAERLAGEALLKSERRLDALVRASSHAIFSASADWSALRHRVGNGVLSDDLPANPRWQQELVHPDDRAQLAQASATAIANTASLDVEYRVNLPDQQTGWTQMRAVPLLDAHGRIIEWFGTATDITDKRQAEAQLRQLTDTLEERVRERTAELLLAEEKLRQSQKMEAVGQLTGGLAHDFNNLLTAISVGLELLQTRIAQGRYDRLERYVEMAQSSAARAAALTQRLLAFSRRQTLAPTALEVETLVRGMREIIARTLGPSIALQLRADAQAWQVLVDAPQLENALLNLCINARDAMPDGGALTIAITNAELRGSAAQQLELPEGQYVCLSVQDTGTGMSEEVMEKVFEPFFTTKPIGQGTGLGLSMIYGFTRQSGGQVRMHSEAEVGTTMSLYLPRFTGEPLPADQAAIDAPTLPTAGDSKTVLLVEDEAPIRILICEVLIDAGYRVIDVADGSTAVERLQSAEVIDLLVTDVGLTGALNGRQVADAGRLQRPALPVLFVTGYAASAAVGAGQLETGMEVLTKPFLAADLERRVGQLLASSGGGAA

[4] = biological target: T3, Tk 3 (XC_2579 amino residues 1 to 240) (Xanthomonas campestris pv. campestris, UniProt Q8PA41); test: Isothermal titration calorimetry of DSF binding to truncation Tk 3; conditions: ITC, Tk 3, in words
T3 sequence (Q8PA41 14-253): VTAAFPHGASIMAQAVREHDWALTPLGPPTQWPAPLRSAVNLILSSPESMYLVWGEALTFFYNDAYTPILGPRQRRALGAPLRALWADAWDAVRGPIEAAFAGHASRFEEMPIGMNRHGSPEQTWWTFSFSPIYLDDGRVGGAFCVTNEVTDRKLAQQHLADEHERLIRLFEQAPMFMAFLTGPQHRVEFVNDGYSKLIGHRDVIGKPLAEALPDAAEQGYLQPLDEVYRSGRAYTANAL

[5] = biological target: T4, Tk 1 (XC_2579 N‐terminal amino acid residues 1 to 360) (Xanthomonas campestris pv. campestris, UniProt Q8PA41); test: Isothermal titration calorimetry of DSF binding to truncation Tk 1; conditions: ITC, Tk 1, in words
T4 sequence (Q8PA41 14-373): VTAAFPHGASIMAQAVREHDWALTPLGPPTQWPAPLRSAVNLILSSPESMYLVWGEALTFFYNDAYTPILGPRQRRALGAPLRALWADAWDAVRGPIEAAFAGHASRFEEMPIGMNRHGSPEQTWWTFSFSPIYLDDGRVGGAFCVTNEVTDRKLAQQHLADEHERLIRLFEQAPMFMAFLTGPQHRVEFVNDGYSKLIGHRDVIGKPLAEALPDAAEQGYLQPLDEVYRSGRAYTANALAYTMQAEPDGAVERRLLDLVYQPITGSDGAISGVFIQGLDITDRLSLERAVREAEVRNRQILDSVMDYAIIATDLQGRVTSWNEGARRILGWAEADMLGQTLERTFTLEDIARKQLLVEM

[6] = system: Tk2 (XC_2579 amino acid residues 530–955); test: Isothermal titration calorimetry of DSF binding to truncation Tk 2; parameters: species or system Xanthomonas campestris pv. campestris; conditions: ITC, Tk2, in words
XC_0107 gfp fusion = test: XC_0107 gfp reporter fusion expression induced by DSF; format: cell-based, Xanthomonas campestris; conditions: rpfFC strain carrying reporter; 50 μM synthetic DSF, 14 h
[7] = Kd (M), Tk 4, higher concentrations of analogues used to estimate Kd

CC(C)CCCCCCCCCC(=O)O [11‐methyl‐dodecanoic acid]
Kd [1, 7]: 0.0069 M | Kd ([1]; Kd, Tk 4): > 0.001 M

CCCCCCCCCCCC(=O)O [Dodecanoic acid]
Kd [1, 7]: 0.0149 M | Kd ([1]; Kd, Tk 4): > 0.001 M

CCCCCCCCCCCCCCCC(=O)O [palmitic acid]
affinity relative to palmitoleic acid (times lower) [2]: 100 times

CC(C)CCCCCCC/C=C\C(=O)O [DSF, cis‐11‐methyl‐2‐dodecenoic acid]
Kd [3]: 1.4 µM | DSF binding ([1]; Tk 4, in words): High affinity DSF binding | △H ([1]; Tk 4): -1.60 kcal/mol | △S (cal mol^−1 per degree) ([1]; Tk 4): 59.73 cal mol^−1 per degree | DSF binding [4]: High affinity DSF binding | DSF binding [5]: bound DSF with high affinity | DSF binding [6]: no binding was detected | expression of GFP (XC_0107 gfp reporter) (XC_0107 gfp fusion): activated

CCCCCCCCC/C=C\C(=O)O [cis‐2‐dodecenoic acid (BDSF), cis‐2‐dodecenoic acid]
△H ([1]; Tk 4): -1.21 kcal/mol | △S (cal mol^−1 per degree) ([1]; Tk 4): 58.05 cal mol^−1 per degree | Kd [1, 7]: 7.1e-06 M | Kd ([1]; Kd, Tk 4, PBS buffer at 25°C): 7e-06 M

CCCCCCCC/C=C\CCCCCCCC(=O)O [oleic acid]
binding to PAS domain [2]: bind

CCCCCC/C=C\CCCCCCCC(=O)O [Palmitoleic acid]
binding to PAS domain [2]: bind

CC(C)CCCCCCC/C=C/C(=O)O [trans‐11‐methyl‐2‐dodecenoic acid]
Kd [1, 7]: 0.00113 M | Kd ([1]; Kd, Tk 4): > 0.001 M
